The values below come from ChEMBL document CHEMBL1124424, “Effects of steroid D-ring modification on suicide inactivation and competitive inhibition of aromatase by analogues of androsta-1,4-diene-3,17-dione” (J Med Chem, 1989).

Series [1] addresses T1, Aromatase (Homo sapiens, UniProt P11511).
T1 sequence (P11511 whole entry): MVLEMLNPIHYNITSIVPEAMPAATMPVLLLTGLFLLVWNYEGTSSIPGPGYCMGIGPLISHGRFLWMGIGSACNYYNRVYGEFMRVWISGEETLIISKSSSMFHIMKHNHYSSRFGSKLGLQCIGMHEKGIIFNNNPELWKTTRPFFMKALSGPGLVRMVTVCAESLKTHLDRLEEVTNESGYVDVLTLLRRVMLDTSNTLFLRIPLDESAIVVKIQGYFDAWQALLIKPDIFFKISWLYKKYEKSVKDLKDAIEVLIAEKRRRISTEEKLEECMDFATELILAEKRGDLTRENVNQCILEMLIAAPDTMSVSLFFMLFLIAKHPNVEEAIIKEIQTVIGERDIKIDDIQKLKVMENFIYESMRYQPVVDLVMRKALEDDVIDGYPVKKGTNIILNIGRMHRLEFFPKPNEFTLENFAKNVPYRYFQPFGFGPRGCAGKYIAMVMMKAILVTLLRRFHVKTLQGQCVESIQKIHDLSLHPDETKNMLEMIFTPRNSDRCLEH
Briefly: Ratio of Ki to Km for human placental cytochrome P450 19A1. The method, boiled down: (§1)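 Human placental microsomes (stored at -70 °C) in incubation buffer containing 4% by weight propylene glycol. Aromatase assays ran 1–5 min with five androstenedione concentrations (0.05–1.0 μM) and varied inhibitor concentrations. Ki is the average of two determinations at each of two inhibitor concentrations, with average deviation. Androstenedione Km was determined in each experiment, and the Ki/Km ratio was calculated.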

The target in series [2] is T1, Aromatase. Nature of the series: Competitive inhibition of binding to human placental aromatase Cytochrome P450 19A1.
In series [3] the target is T1, Aromatase. Nature of the series: Inactivation rate (Ki) of human placental Cytochrome P450 19A1. The method, boiled down:
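Inhibitor at four concentrations, in duplicate, was preincubated for various times with human placental microsomes and NADPH in buffer with 4% propylene glycol. Tritiated androstenedione was then added and residual aromatase activity assayed over 5 min. Loss was corrected against inhibitor-free controls, and first-order slopes gave k_app. Apparent Ki and k_inact came from a reciprocal k_app vs reciprocal concentration plot, with limiting t1/2 = ln2/k_inact.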

The target of series [4] is T1, Aromatase. Nature of the series: Competitive inhibition of binding to human placental Cytochrome P450 19A1. The essentials:
as §1

Series [5] can be described thus: Limiting t1/2 is the half life of aromatase inactivation in the presence of saturating concentrations of inhibitor. The essentials:
(§2)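 Human placental microsomes (stored -70 °C; protein 8.9–16.4 mg/mL, specific activity 34–101 pmol min⁻¹ (mg protein)⁻¹) preincubated with NADPH and four inhibitor concentrations for various times, in buffer with 4% propylene glycol. Tritiated androstenedione then added and remaining aromatase activity assayed 5 min. Duplicates averaged. Activity corrected against inhibitor-free controls. Apparent Ki and kinact from double-reciprocal plot of kapp vs inhibitor concentration. Limiting t1/2 = ln2/kinact.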

In series [6] the target is T1, Aromatase. Nature of the series: Inactivation rate (Ki) for human placental aromatase Cytochrome P450 19A1.
Series [7] deals with T1, Aromatase. Nature of the series: Inactivation rate (Ki) for human placental Cytochrome P450 19A1. The method, boiled down: as §2

In the case of `CCC(=O)C1(C)CCC2C(CCC3=CC(=O)C=CC32C)C1` (stereo not drawn), the Ratio at Aromatase [1] came out at 1833. For the same molecule, the Ki on Aromatase [2] is 97 µM.

Take `CC(=O)C1(C)CCC2C(CCC3=CC(=O)C=CC32C)C1` (stereo not drawn): the Ratio at Aromatase [1] came out at 670. On Aromatase [2], this molecule had a Ki of 45 µM.

Turning to `CC(=O)OCC1(C)CCC2C(CCC3=CC(=O)C=CC32C)C1` (stereo not drawn), the Ratio at Aromatase [1] stood at 273. On Aromatase [2], this molecule showed a Ki of 13 µM.

As to `CC1(C=O)CCC2C(CCC3=CC(=O)C=CC32C)C1` (stereo not drawn), on Aromatase [3], the Ki came to 3.98 µM.

Consider `CC1(C(=O)O)CCC2C(CCC3=CC(=O)C=CC32C)C1` (stereo not drawn), for which the Ratio on Aromatase [1] is 18651. This molecule displayed a Ki at Aromatase [2] of 893 µM.

Turning to `CC1C2CCC3=CC(=O)C=CC3(C)C2CCC1(C)C(=O)O` (stereo not drawn), the Ki at Aromatase [4] was found to be 1200 µM. The Ratio at Aromatase [1] amounted to 23234.

For `C[C@]12C=CC(=O)C=C1CC[C@@H]1[C@@H]2CC[C@]2(C)C(=O)OC[C@@H]12`, the “Limiting t1/2” value in series [5] came to 6.2 min. The Ki at Aromatase [6] was 0.39 µM; on Aromatase [2] it was 0.41 µM.

In turn, `COC(=O)C1(C)CCC2C(CCC3=CC(=O)C=CC32C)C1` (stereo not drawn) showed a Ki at Aromatase [4] of 130 µM. The Ratio on Aromatase [1] was determined as 1898.

In the case of `CC1(CO)CCC2C(CCC3=CC(=O)C=CC32C)C1` (stereo not drawn), the Ki on Aromatase [3] amounted to 8.56 µM.

As for `CC12CCCC1C1CCC3=CC(=O)C=CC3(C)C1CC2` (stereo not drawn), the “Limiting t1/2” value in series [5] was found to be 15.2 min. In addition, the Ratio on Aromatase [1] came to 8.8. The Ki at Aromatase [2] was determined as 0.69 µM; at Aromatase [7] it was 1.1 µM.

For the molecule `COC(=O)C1(C)CCC2C(CCC3=CC(=O)C=CC32C)C1C` (stereo not drawn), the Ratio at Aromatase [1] was determined as 2600. At Aromatase [2], this molecule had a Ki of 103 µM.

`C[C@]12C=CC(=O)C=C1CC[C@@H]1[C@@H]2CC[C@]2(C)C(=O)CC[C@@H]12` [ANDROSTENEDONE]: the “Limiting t1/2” value in series [5] came to 12.6 min.

With `C[C@]12CCC(=O)C[C@@H]1CC[C@@H]1[C@@H]2CC[C@]2(C)[C@@H](O)CC[C@@H]12` [STANOLONE], in series [5], the “Limiting t1/2” value was 12.9 min. The results for the Ki at Aromatase [4] and at Aromatase [7] were 0.22 µM and 1.55 µM, respectively. For the same molecule, at Aromatase [1], the Ratio was 10.6.
